# Results published in ChEMBL document CHEMBL1764985, “Design, synthesis, and evaluation of coumarin-based molecular probes for imaging of myelination” (J Med Chem, 2011).
# Active and inactive are the calls of the source. The calls are words filed in the database; no cut-off is given here.
# How the values were obtained:
# [1] = target: Myelin basic protein (Mus musculus) (UniProt P04370); test: Binding affinity to corpus collosum myelin in central nervous system of mouse […] by fluorescent microscopy; type: tissue-based; details: Corpus callosum
# Mus musculus [2] = species on record: Mus musculus; test: Selectivity for mouse white matter myelin over gray matter myelin; type: tissue-based
# Method in brief: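 Mouse brain sections stained with compound at 100 μM. Fluorescence intensity measured in predefined ROIs: part of the corpus callosum (white matter) and a subcortical gray matter region. White/gray intensity ratio calculated; mean ± SD, n = 3.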
# [3] = target: Myelin basic protein (Mus musculus) (UniProt P04370); test: Binding affinity to corpus collosum myelin in myelin deficient shiverer mouse assessed as myelination levels at 100 uM after 20 mins by fluorescent microscopy relative to control; details: Corpus callosum
# Method in brief: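 Frozen 20 μm brain sections from wild-type C57BL/6 and shiverer (C3Fe.SWV-Mbp^shi/J) mice stained with compound at 100 μM, with anti-MBP immunostaining of the same sections. Pixel intensity in a corpus callosum ROI (midline to below cingulum apex) quantified. Wild-type set to 100, shiverer expressed as percentage. Nonpaired Student's t test.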
# [4] = Lipophilicity, log P of the compound; type: physicochemical; details: octanol/water
# Mus musculus [5] = test: Binding affinity to sciatic nerve myelin in C57BL/6 mouse at 40 mg/kg after 20 mins, iv after 10 mins by fluorescent microscopy; type: functional, organism-based; design: dose 40 mg/kg
# Method in brief: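 Eight-week C57BL/6 mice dosed 40 mg/kg by tail vein in saline; saline alone as control. At 10 min, mice anesthetized with isoflurane and sciatic nerves surgically exposed and imaged under a dissection fluorescence microscope (LP 590 filter). Nerves imaged again after perfusion.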
# [6] = target: Myelin basic protein (Mus musculus) (UniProt P04370); test: Binding affinity to temporal cortex myelin in mouse by fluorescent microscopy; type: tissue-based
# Method in brief: (§1)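 Wild-type mice given 40 mg/kg via tail vein under anesthesia, then perfused transcardially with saline followed by 4% PFA in PBS. Brain sections imaged by fluorescence microscopy (BP470/40 nm filter) for in situ staining in cerebellum, caudate putamen/striatum and temporal cortex. Same sections co-stained with anti-MBP antibody for comparison.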
# [7] = target: Myelin basic protein (Mus musculus) (UniProt P04370); test: Binding affinity to caudate putamen myelin in mouse by fluorescent microscopy; type: tissue-based; method in brief: as §1
# [8] = Half life of the compound in mouse brain; type: ADME, tissue-based
# [9] = target: Myelin basic protein (Mus musculus) (UniProt P04370); test: Binding affinity to sciatic nerve myelin in peripheral nervous system of mouse at 100 uM […] by Black gold II staining
# [10] = target: Myelin basic protein (Mus musculus) (UniProt P04370); test: Binding affinity to cerebellum myelin in central nervous system of mouse […] by fluorescent microscopy
# Chain of Myelin basic protein (Mus musculus) (P04370 whole entry, the tested form may be a part): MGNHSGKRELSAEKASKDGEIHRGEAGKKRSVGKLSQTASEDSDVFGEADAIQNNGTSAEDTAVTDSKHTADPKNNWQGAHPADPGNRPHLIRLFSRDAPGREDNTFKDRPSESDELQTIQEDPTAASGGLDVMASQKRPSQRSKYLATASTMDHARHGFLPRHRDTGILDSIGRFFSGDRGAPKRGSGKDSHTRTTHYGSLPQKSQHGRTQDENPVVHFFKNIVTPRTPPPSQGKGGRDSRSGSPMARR
SMILES,Activity [1],other results
O=c1oc2cc(O)ccc2cc1-c1ccccc1,inactive,–
CN(C)c1ccc(-c2cc3ccc(O)cc3oc2=O)cc1,Active,white/gray matter fluorescence ratio (Mus musculus [2]): 1.25
Nc1ccc2c(C(F)(F)F)cc(=O)oc2c1,inactive,–
O=c1cc(O)c2ccccc2o1,inactive,–
CC(=O)Oc1ccc2oc(=O)c(-c3ccc(N(C)C)cc3)cc2c1,Active,white/gray matter fluorescence ratio (Mus musculus [2]): 1.53
Nc1cc2ccccc2oc1=O,inactive,–
CCN(CC)c1ccc(-c2ccc3cc(-c4ccc(N)cc4)c(=O)oc3c2)cc1,Active,–
CCN(CC)c1ccc(-c2ccc3cc(-c4ccc([N+](=O)[O-])cc4)c(=O)oc3c2)cc1,Active,–
CN(C)c1ccc(-c2cc3cc(F)ccc3oc2=O)cc1,Active,–
CC(=O)Oc1ccc2cc(-c3ccc(N(C)C)cc3)c(=O)oc2c1,Active,white/gray matter fluorescence ratio (Mus musculus [2]): 1.35
CN(C)c1ccc(-c2cc3cc(O)ccc3oc2=O)cc1,Active,white/gray matter fluorescence ratio (Mus musculus [2]): 1.48
O=c1oc2ccccc2cc1O,inactive,–
CCN(CC)c1ccc(-c2ccc3cc(-c4nc5ccccc5n4C)c(=O)oc3c2)cc1,Active,–
CCN(CC)c1ccc(-c2ccc3cc(C(=O)c4cccs4)c(=O)oc3c2)cc1,Active,–
CCN(CC)c1ccc(-c2ccc3cc(-c4nc5ccccc5[nH]4)c(=O)oc3c2)cc1,Active,–
Nc1ccc(-c2cc3ccccc3oc2=O)cc1,Active,white/gray matter fluorescence ratio (Mus musculus [2]): 1.39
O=c1cc(C(F)(F)F)c2ccc(O)cc2o1,inactive,–
CN(C)c1ccc(-c2cc3ccc(OCCF)cc3oc2=O)cc1,Active,white/gray matter fluorescence ratio (Mus musculus [2]): 1.52

SMILES,Activity [1],other results
CN(C)c1ccc2c(C(F)(F)F)cc(=O)oc2c1,inactive,–
Nc1ccc(-c2cc3cc(F)ccc3oc2=O)cc1,Active,–
CN(C)c1ccc(-c2cc3cc(OCCCF)ccc3oc2=O)cc1,Active,white/gray matter fluorescence ratio (Mus musculus [2]): 1.38
COc1ccc2ccc(=O)oc2c1,inactive,–
O=c1oc2ccc(F)cc2cc1-c1ccc([N+](=O)[O-])cc1,inactive,–
Cc1ccc2ccc(=O)oc2c1,inactive,–
CN(C)c1ccc(-c2cc3ccccc3oc2=O)cc1,Active,white/gray matter fluorescence ratio (Mus musculus [2]): 1.34
CN(C)c1ccc(-c2cc3cc(OCCF)ccc3oc2=O)cc1,Active,white/gray matter fluorescence ratio (Mus musculus [2]): 1.33
CCN(CC)c1ccc(-c2ccc3cc(-c4nc5ccccc5s4)c(=O)oc3c2)cc1,Active,–
Cc1cc(=O)oc2ccccc12,inactive,–
CN(C)c1ccc(-c2cc3ccc(OCCCF)cc3oc2=O)cc1,Active,Activity [3]: 12%; logP [4]: 3.82; Activity (Mus musculus [5]): Active; Activity [6]: Active; Activity [7]: Active; white/gray matter fluorescence ratio (Mus musculus [2]): 1.54; half-life [8]: 20 min; Activity [9]: Active; Activity [10]: Active
O=c1oc2ccccc2cc1-c1ccccc1,inactive,–
O=c1ccc2ccccc2o1,inactive,–
O=c1oc2ccccc2cc1-c1ccc([N+](=O)[O-])cc1,inactive,–
CCN(CC)c1ccc(-c2ccc3cc(-c4ccc(CBr)cc4)c(=O)oc3c2)cc1,Active,–
Nc1cc(=O)oc2ccccc12,inactive,–
O=c1oc2ccccc2c(O)c1Cc1c(O)c2ccccc2oc1=O,inactive,–
